The source of these data is ChEMBL document CHEMBL4190328, “Design, Synthesis, and Biological Evaluation of Tetrahydroisoquinoline-Based Histone Deacetylase 8 Selective Inhibitors” (ACS Med Chem Lett, 2017).

The target of experiment [1] is Histone deacetylase 1 (Homo sapiens, UniProt Q13547). Kind of experiment: Inhibition of recombinant full-length human C-terminal FLAG-His-tagged HDAC1 expressed in baculovirus infected Sf9 insect cells using Boc-L-Lys(Ac)-AMC as substrate preincubated for 5 mins followed by substrate addition measured after 35 mins by fluorescence assay.
Sequence of Histone deacetylase 1 (Q13547 whole entry): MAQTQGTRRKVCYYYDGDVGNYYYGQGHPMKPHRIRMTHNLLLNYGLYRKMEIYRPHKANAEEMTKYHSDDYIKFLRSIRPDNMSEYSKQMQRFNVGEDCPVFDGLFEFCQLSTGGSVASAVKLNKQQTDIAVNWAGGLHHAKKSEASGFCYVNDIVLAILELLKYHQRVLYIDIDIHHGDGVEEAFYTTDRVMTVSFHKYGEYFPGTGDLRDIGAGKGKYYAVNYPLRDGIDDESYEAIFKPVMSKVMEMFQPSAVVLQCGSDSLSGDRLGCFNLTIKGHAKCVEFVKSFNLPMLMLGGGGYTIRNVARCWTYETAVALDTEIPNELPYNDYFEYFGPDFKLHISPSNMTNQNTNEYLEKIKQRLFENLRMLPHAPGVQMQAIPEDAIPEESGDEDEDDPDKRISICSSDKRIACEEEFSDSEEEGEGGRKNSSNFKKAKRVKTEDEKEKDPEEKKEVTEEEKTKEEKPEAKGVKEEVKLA
Experiment [2] addresses Histone deacetylase 2 (Homo sapiens, UniProt Q92769). Nature of the experiment: Inhibition of recombinant human full-length C-terminal His-tagged HDAC2 expressed in baculovirus infected Sf9 insect cells using Boc-L-Lys(Ac)-AMC as substrate preincubated for 5 mins followed by substrate addition measured after 35 mins by fluorescence assay.
Experiment [3] concerns the target Histone deacetylase 3/Nuclear receptor corepressor 2 (HDAC3/NCoR2) (Homo sapiens, UniProt O15379). Nature of the experiment: Inhibition of recombinant human full-length C-terminal His-tagged HDAC3 (395 to 489 residues)/human NCOR2 expressed in baculovirus infected Sf9 insect cells using Boc-L-Lys(Ac)-AMC as substrate pretreated for 5 mins followed by substrate addition measured after 35 mins by fluorescence assay.

Experiment [4] deals with T1, Histone deacetylase 8 (Homo sapiens, UniProt Q9BY41).
T1 sequence (Q9BY41 whole entry): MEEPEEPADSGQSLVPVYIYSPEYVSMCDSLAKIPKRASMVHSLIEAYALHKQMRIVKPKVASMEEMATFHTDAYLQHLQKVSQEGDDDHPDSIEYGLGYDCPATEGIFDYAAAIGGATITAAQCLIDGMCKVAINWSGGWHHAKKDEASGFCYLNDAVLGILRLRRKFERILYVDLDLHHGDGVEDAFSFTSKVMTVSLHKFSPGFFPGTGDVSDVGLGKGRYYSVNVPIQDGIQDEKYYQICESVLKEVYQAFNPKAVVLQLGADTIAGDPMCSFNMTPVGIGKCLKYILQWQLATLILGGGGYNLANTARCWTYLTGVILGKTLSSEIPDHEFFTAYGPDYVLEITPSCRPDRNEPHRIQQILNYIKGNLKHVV
Kind of experiment: Inhibition of recombinant HDAC8 (unknown origin) expressed in Escherichia coli using fluor de Lys(R) as substrate pretreated for 5 mins followed by substrate addition measured after 35 mins by fluorescence assay.

Experiment [5] has as its target T2, Protein deacetylase HDAC6 (Homo sapiens) (UniProt Q9UBN7).
T2 sequence (whole entry): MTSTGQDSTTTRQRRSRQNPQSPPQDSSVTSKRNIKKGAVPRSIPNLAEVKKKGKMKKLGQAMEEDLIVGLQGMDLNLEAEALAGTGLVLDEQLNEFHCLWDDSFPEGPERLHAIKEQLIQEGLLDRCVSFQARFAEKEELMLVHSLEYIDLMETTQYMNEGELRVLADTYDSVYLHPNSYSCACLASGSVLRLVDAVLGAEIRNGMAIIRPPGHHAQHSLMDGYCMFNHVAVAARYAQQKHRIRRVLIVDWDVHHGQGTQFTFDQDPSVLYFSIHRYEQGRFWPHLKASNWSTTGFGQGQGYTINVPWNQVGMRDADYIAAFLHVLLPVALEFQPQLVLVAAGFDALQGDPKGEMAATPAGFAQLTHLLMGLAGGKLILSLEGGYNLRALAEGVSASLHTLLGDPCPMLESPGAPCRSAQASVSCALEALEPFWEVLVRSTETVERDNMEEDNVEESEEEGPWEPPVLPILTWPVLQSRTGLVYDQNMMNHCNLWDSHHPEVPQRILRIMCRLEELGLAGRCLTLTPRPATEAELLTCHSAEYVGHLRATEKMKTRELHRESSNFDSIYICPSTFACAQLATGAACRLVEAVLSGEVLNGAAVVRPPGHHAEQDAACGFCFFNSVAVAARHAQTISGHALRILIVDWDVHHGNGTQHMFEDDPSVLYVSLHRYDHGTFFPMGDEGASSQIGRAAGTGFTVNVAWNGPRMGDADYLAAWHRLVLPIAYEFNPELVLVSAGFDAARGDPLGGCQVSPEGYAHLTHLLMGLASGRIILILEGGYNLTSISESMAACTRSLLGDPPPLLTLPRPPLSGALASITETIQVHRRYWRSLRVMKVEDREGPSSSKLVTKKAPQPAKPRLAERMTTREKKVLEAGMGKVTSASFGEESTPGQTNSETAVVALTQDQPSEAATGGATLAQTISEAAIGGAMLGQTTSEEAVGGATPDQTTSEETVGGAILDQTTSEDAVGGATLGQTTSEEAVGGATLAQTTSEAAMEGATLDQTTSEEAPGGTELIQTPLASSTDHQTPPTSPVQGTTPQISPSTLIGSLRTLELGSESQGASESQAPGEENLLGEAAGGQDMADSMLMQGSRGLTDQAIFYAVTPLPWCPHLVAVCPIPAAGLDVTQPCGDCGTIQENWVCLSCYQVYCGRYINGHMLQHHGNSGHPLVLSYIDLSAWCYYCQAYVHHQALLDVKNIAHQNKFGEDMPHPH
Kind of experiment: Inhibition of recombinant human HDAC6 at 10 uM using fluorogenic HDAC substrate 3 by fluorescence assay relative to control. The essentials:
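HDAC6 activity was measured with test compound at 10 μM and reported as percent inhibition. Values are mean ± standard deviation of at least two independent experiments, rounded to two significant figures.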

For experiment [6], the species on record is Homo sapiens. Nature of the experiment: Selectivity ratio of IC50 for recombinant full-length human C-terminal FLAG-His-tagged HDAC1 expressed in baculovirus infected Sf9 insect cells to IC50 for recombinant HDAC8 (unknown origin) expressed in Escherichia coli.
The species entered for experiment [7] is Homo sapiens. Kind of experiment: Selectivity ratio of IC50 for recombinant human full-length C-terminal His-tagged HDAC2 expressed in baculovirus infected Sf9 insect cells to IC50 for recombinant HDAC8 (unknown origin) expressed in Escherichia coli.
Experiment [8] is filed under the species Homo sapiens. Nature of the experiment: Selectivity ratio of IC50 for recombinant human full-length C-terminal His-tagged HDAC3 (395 to 489 residues)/human NCOR2 expressed in baculovirus infected Sf9 insect cells to IC50 for recombinant HDAC8 (unknown origin) expressed in Escherichia coli.
Experiment [9] relates to SH-SY5Y. Nature of the experiment: Cytotoxicity against human SH-SY5Y cells expressing TP53 by CellTiter96 AQueous one solution cell proliferation assay. It is filed as functional, cell-based.
Experiment [10] has as its system IMR-5. Kind of experiment: Cytotoxicity against human IMR5 cells expressing TP53 by CellTiter96 AQueous one solution cell proliferation assay. It is filed as functional, cell-based.
The test system of experiment [11] is SK-N-AS. Nature of the experiment: Cytotoxicity against human SK-N-AS cells expressing TP53 mutation by CellTiter96 AQueous one solution cell proliferation assay. Type of experiment: functional, cell-based.
In experiment [12] the test system is Kelly. Nature of the experiment: Cytotoxicity against human Kelly cells expressing TP53 mutation by CellTiter96 AQueous one solution cell proliferation assay. It is filed as functional, cell-based.
Experiment [13] concerns SH-SY5Y. Conditions: Homo sapiens, at 10 µM.
Experiment [14] deals with SH-SY5Y. Conditions: Homo sapiens, at 10 µM. This is another data set of the same source.
The subject of experiment [15] is SH-SY5Y. Nature of the experiment: Cytotoxicity against human SH-SY5Y cells expressing TP53 at 10 uM supplemented with fresh medium containing compound every 3 days measured after 72 hrs by CellTiter96 AQueous one solution cell proliferation assay. Type of experiment: functional, cell-based.
The subject of experiment [16] is SH-SY5Y. Nature of the experiment: Inhibition of class 1 HDAC in human SH-SY5Y cells assessed as increase in acetylation of histone H3 at 0.1 to 10 uM after 24 hrs by Western blot analysis. Type of experiment: cell-based. The essentials: (§1)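 SH-SY5Y cells were treated with the stated concentrations for 24 h. Lysates were analysed by Western blot for acetylated histone H3 and acetylated α-tubulin.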

In experiment [17] the test system is SH-SY5Y. Nature of the experiment: Inhibition of class 2 HDAC in human SH-SY5Y cells assessed as increase in acetylation of alpha-tubulin at 0.1 to 10 uM after 24 hrs by Western blot analysis. Type of experiment: cell-based. The essentials:
as §1

SMILES strings stand for the structures. Calls of active or inactive are those of the source. No cut-off for these calls is given here. Where only a bound is given, the exact number is not on record here.

Sequence of Histone deacetylase 2 (Q92769 whole entry, the tested form may be a part): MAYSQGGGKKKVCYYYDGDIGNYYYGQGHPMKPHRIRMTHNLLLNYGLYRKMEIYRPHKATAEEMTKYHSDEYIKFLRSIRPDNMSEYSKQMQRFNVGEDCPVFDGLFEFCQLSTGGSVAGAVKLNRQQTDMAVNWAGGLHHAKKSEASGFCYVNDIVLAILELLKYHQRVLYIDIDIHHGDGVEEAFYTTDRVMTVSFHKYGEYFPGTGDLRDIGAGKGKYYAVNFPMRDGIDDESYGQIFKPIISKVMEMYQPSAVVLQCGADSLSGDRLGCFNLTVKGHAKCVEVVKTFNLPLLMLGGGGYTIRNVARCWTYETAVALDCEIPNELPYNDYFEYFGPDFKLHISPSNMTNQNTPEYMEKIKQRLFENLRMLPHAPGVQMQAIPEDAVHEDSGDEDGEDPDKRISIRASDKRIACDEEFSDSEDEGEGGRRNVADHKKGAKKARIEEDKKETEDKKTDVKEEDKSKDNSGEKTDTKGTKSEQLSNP
Sequence of Histone deacetylase 3/Nuclear receptor corepressor 2 (HDAC3/NCoR2) (O15379 whole entry, the tested form may be a part): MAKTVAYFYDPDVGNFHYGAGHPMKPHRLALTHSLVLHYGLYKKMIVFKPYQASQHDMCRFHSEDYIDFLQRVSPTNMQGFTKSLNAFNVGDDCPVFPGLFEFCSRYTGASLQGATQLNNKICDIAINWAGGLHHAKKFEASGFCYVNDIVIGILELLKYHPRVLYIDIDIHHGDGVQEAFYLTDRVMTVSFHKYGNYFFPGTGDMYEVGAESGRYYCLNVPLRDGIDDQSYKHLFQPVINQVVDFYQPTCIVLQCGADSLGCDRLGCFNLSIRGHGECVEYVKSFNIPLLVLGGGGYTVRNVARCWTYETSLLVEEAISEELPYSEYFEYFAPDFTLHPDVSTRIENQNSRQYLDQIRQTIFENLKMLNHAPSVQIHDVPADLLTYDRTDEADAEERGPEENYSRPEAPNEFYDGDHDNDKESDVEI
Sequence of Histone deacetylase 3/Nuclear receptor corepressor 2 (HDAC3/NCoR2) (Q9Y618 whole entry, further chain, the tested form may be a part): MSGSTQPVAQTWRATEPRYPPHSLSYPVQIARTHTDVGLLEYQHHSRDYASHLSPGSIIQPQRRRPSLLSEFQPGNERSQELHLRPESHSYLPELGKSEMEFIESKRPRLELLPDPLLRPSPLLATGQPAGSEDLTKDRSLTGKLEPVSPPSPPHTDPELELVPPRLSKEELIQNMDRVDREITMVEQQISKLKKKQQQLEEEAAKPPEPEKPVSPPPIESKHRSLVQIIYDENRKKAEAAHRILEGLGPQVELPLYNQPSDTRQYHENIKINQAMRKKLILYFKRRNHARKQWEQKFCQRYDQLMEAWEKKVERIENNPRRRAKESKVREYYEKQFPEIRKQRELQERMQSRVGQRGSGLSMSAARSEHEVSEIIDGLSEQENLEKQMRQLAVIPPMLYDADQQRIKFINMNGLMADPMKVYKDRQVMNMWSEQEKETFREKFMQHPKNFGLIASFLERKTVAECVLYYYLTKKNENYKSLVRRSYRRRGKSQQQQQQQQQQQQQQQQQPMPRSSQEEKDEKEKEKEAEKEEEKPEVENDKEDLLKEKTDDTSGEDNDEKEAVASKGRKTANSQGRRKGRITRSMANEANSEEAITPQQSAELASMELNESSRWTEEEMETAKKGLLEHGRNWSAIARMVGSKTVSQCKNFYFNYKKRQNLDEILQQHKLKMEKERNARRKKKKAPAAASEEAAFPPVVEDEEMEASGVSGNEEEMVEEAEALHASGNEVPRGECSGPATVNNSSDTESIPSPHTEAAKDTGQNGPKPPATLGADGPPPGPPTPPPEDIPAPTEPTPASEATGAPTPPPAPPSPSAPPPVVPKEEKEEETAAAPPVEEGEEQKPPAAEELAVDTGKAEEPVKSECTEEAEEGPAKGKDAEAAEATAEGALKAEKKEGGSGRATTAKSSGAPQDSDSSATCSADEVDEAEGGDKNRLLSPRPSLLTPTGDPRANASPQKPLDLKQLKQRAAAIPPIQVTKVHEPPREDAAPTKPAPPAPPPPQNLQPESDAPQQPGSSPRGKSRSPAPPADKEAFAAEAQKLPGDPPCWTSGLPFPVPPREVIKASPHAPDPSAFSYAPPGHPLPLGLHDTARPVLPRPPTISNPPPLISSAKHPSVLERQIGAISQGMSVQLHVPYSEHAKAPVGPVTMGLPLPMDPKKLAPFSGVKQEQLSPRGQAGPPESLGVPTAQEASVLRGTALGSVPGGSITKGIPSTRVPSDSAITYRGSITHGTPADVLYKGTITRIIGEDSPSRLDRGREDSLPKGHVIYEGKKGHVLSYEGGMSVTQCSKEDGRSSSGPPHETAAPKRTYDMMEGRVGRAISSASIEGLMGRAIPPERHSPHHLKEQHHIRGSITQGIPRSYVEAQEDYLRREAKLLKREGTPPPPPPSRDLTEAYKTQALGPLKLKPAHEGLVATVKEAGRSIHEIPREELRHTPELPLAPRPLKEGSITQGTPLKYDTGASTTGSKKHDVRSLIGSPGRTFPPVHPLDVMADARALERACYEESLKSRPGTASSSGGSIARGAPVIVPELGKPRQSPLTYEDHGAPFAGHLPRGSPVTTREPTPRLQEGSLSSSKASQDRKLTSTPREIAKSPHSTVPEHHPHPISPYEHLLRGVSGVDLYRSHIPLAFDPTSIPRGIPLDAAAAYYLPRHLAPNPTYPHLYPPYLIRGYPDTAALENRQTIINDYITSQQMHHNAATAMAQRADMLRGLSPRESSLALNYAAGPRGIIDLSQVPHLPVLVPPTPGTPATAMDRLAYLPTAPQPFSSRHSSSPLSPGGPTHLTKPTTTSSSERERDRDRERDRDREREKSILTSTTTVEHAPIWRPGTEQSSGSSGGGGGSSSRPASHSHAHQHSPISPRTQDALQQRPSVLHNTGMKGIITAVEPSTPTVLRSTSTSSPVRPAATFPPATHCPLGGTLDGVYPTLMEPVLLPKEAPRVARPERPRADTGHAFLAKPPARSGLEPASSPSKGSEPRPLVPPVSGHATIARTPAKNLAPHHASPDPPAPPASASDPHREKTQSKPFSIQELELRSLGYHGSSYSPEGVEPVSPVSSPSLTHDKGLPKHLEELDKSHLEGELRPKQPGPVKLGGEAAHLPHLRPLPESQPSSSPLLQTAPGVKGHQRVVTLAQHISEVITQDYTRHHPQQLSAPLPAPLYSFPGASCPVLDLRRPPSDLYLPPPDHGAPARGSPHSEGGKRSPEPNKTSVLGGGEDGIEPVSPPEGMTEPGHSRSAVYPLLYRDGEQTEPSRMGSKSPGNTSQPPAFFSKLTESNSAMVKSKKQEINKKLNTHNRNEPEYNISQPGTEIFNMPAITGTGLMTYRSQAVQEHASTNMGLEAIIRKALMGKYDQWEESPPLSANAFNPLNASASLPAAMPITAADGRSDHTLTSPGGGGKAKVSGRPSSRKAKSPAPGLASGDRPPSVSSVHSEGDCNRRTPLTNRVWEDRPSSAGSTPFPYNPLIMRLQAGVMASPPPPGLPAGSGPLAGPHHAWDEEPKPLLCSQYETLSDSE

A word on the IC50: it is the concentration that gives 50% inhibition. One may read the inhibition as the drop in the measured response relative to a control, in per cent. For the compound `O=C(CCCCN1CCc2ccccc2C1c1ccccc1)NO` (stereo not given), the half-maximal inhibitory concentration (IC50) in experiment [1] was 0.77 µM; in [2], 2.7 µM; in experiment [3], 0.81 µM; in [4], 0.044 µM. Besides, the inhibition in experiment [5] worked out at 93%. In addition, the Ratio IC50 in experiment [6] turned out to be 18; in experiment [7] it was 61; in experiment [8] it was 18.

With `O=C(CCCCCCNCc1ccccc1)NO`, the half-inhibitory concentration (IC50) worked out at 0.34 µM in [1], 3.1 µM in experiment [2], 0.43 µM in [3] and 1.8 µM in [4].

With `COc1ccc(Cn2ccc3ccc(C(=O)NO)cc32)cc1`, the result in experiment [9], in experiment [10], in [11] and in [12] was Active. The inhibition entry in [13] and in [14] was “inactive” throughout.

Regarding `O=C(CCCCCCN1CCc2ccccc2C1)NO`, the concentration for half-maximal inhibition (IC50) in [1] came out at 0.098 µM; in experiment [2] it was 0.33 µM; in experiment [3], 0.097 µM; in [4], 1.9 µM. In addition, the inhibition in experiment [5] was determined as 97%.

`O=C(CCCCCCN(Cc1ccccc1)Cc1ccccc1)NO`: the IC50 in experiment [1] is 1.1 µM; in experiment [2] it was 2.7 µM; in experiment [3] it was 1.1 µM; in experiment [4], 4 µM.

As to `O=C(CCN1CCc2ccccc2C1c1ccc(C(F)(F)F)cc1)NO` (stereo not given), the IC50 in experiment [1] is 18 µM; in experiment [2], more than 100 µM; in [3], 27 µM; in [4] it was 0.19 µM. Moreover, the inhibition in [5] worked out at 26%.

`O=C(CCN1CCc2ccccc2C1c1cccc(C(F)(F)F)c1)NO` (stereo not given): the IC50 in [1] is 37 µM; in experiment [2], more than 100 µM; in [3], more than 100 µM; in [4], 0.34 µM. The inhibition in experiment [5] was determined as 17%.

Consider `O=C(CCN1CCc2ccccc2C1c1ccc2ccccc2c1)NO` (stereo not given), for which the IC50 in experiment [1] stood at 2.4 µM; in experiment [2], 13 µM; in [3], 3.4 µM; in experiment [4], 0.39 µM. The inhibition in experiment [5] is 74%.

`CCOc1ccc(C2c3ccccc3CCN2CCC(=O)NO)cc1` (stereo not given): the IC50 in experiment [1] was 24 µM; in experiment [2], 99 µM; in experiment [3], more than 100 µM; in [4], 0.21 µM. In addition, the inhibition in experiment [5] was 5.7%.

On to `O=C(CCN(Cc1ccccc1)Cc1ccccc1)NO`, for which the IC50 in experiment [1] is 33 µM; in experiment [2], more than 100 µM; in experiment [3] it was 52 µM; in experiment [4] it was 1.4 µM. For the same compound, the Ratio IC50 in experiment [6] is 24; in experiment [7] it was more than 71; in experiment [8] it was 37.

With `O=C(CCN1CCc2ccccc2C1)NO`, the IC50 in experiment [1] was 57 µM; in experiment [2] it was more than 100 µM; in experiment [3], 98 µM; in [4] it was 19 µM. The inhibition in [5] is 31%.

In the case of `COc1cccc(C2c3ccccc3CCN2CCC(=O)NO)c1` (stereo not given), the half-maximal inhibitory concentration (IC50) in experiment [1] was 13 µM; in [2], 69 µM; in experiment [3], 34 µM; in experiment [4], 0.11 µM. For the same compound, in [5], the inhibition worked out at 27%.

On to `O=C(CN1CCc2ccccc2C1c1ccccc1)NO` (stereo not given), for which the IC50 in [1] was more than 100 µM; in [2], more than 100 µM; in [3] it was more than 100 µM; in experiment [4] it was 19 µM. Further, the inhibition in [5] is 17%.

On to `O=C(CCNCc1ccccc1)NO`, for which the IC50 in experiment [1] is 50 µM; in [2] it was more than 100 µM; in experiment [3] it was 72 µM; in [4], more than 100 µM.

For `O=C(CCCCN(Cc1ccccc1)Cc1ccccc1)NO`, the IC50 in experiment [1] came to 1.8 µM; in experiment [2] it was 5.4 µM; in experiment [3], 1.4 µM; in experiment [4], 1.9 µM.

For the compound `COc1ccc(C2c3ccccc3CCN2CCC(=O)NO)cc1` (stereo not given), the half-maximal inhibitory concentration (IC50) in experiment [1] was 27 µM; in experiment [2], more than 100 µM; in experiment [3], more than 100 µM; in experiment [4], 0.082 µM. In addition, the inhibition in experiment [5] is 21%. Also, the Ratio IC50 in [6] was determined as 330. The outcome in [15] was Active. Besides, the inhibition result in experiment [16] and in [17] was “inactive” each time.

Consider `O=C(CCN1CCc2ccccc2C1C1CCCCC1)NO` (stereo not given), for which the IC50 in experiment [1] was more than 100 µM; in experiment [2], more than 100 µM; in experiment [3], 75 µM; in experiment [4], 6.7 µM. For the same compound, the inhibition in experiment [5] was determined as 32%.

Take `O=C(CCCCNCc1ccccc1)NO`: the IC50 in experiment [1] stood at 14 µM; in [2], 58 µM; in experiment [3], 22 µM; in experiment [4], 10 µM.

`O=C(CCN1CCc2ccccc2C1c1ccccc1)NO` (stereo not given): the IC50 in experiment [1] stood at 4.4 µM; in experiment [2], 40 µM; in [3], 10 µM; in experiment [4], 0.95 µM. Also, in experiment [5], the inhibition amounted to 35%.

Take `CC(C)(C)c1ccc(C2c3ccccc3CCN2CCC(=O)NO)cc1` (stereo not given): the IC50 is 18 µM in [1], 29 µM in [2], 29 µM in [3] and 0.48 µM in experiment [4]. In addition, in experiment [5], the inhibition is 30%.
